The text below walks through data of ChEMBL document CHEMBL1124929, “Indolo[2,1-a]isoquinolines. Syntheses, steroid hormone receptor binding affinities, and cytostatic activity” (1990).

Each structure is given as a SMILES string. A value given as a limit tells only on which side of the number the result lay.

The term T/C denotes the result in the treated group divided by that in the control group, in per cent. For orientation: inhibition means the change of the read-out against control, counted positive when it falls.

Assay [1] concerns the target T1, Androgen Receptor (Bos taurus) (UniProt Q5EM59).
T1 sequence (whole entry): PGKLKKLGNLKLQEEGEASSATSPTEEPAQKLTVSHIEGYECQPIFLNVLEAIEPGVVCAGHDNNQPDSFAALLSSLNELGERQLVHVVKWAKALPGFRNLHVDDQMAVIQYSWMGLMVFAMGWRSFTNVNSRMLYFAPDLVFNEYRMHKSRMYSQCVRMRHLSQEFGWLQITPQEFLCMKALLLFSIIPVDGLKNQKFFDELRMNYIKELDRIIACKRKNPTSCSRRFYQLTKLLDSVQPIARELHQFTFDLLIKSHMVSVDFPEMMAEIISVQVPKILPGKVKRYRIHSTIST
Kind of assay: Relative binding affinity(RBA) for 50% displacement of [3H]mibolerone from Androgen receptor compared to testorone. The method in brief:
(§1)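 Receptor source was calf uterine cytosol (105000g supernatant, 3 mg/mL protein in assay). Buffers were Tris/EDTA pH 7.4, with NaN₃ for ER, molybdate/glycerol for AR, and sucrose for PR. Tracers were 1 nM [³H]estradiol, [³H]mibolerone or [³H]Org 2058. Incubation was at 0–4 °C for 16 h (ER) or 2 h (AR, PR), with 4–6 competitor concentrations. Nonspecific binding used 2 µM of the unlabeled hormone. Separation was by dextran-coated charcoal. RBA is the ratio of IC50 values for hormone and compound ×100, mean of two triplicate experiments.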

Assay [2] concerns the target Estrogen receptor (Bos taurus) (UniProt Q9XSB5+P49884). The assay can be described thus: Relative binding affinity(RBA) for 50% displacement of [3H]-estradiol from Estrogen receptor compared to 17-beta-estradiol. In kind it is protein assay. The method in brief:
as §1
Background: Loss of bound radioactivity is the signal in a displacement assay; it reports binding, not function.

Assay [3] deals with MDA-MB-231. The assay can be described thus: Cytostatic effect on hormone-independent MDA-MB 231 human breast cancer cell proliferation at 1x10E-5 M. It is filed as functional. The method in brief:
(§2)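 Cells were plated at about 2 × 10⁴ per well in six-well dishes. MCF-7 cells were grown in modified improved MEM with 5% NCS, switched to charcoal-treated NCS two weeks before the test, and exposed for 5 days with a re-dose on day 4. MDA-MB 231 cells were grown in McCoy 5a with 10% NCS and exposed for 2 days. Compounds were given 1 day after plating in 0.1% DMSO, with DMSO-matched controls. Read-out was cell number as % T/C, mean of three experiments with six dishes.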

Assay [4] relates to MDA-MB-231. The assay can be described thus: Effect on [3H]thymidine incorporation into MDA-MB 231 human breast cancer cells at 1x10E-5 M. In kind it is functional. The method in brief: (§3)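 Cells were seeded at ~2 × 10⁴ per well, treated from the next day in 0.1% DMSO, with DMSO controls. MCF-7 cells were held in charcoal-stripped NCS for 2 weeks, treated for 5 days and re-dosed on day 4. MDA-MB 231 cells were grown in McCoy 5a/10% NCS and treated for 2 days. At the end, 1 µCi [³H]thymidine per well was added for 2 h. Result is % T/C, mean of three experiments × six dishes.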

The test system of assay [5] is MCF7. The assay can be described thus: Effect on hormone-dependent MCF-7 human breast cancer cell proliferation at 1x10E-5 M. It is filed as functional. The method in brief:
as §2

The test system of assay [6] is MCF7. Kind of assay: Effect on [3H]thymidine incorporation into MCF-7 human breast cancer cells at 1x10E-5 M. In kind it is functional. The method in brief:
as §3
On the technique in general: Uptake of a labelled nucleoside into DNA is a usual measure of proliferation.

The test system of assay [7] is MCF7. The assay can be described thus: Effect on hormone-dependent MCF-7 human breast cancer cell proliferation at 1x10E-6M. It is filed as functional. The method in brief: as §2
In assay [8] the test system is MCF7. Kind of assay: Effect on [3H]thymidine incorporation into MCF-7 human breast cancer cells at 1x10E-6M. In kind it is functional. The method in brief:
as §3

The target in assay [9] is T2, Estrogen receptor (Mus musculus) (UniProt O08537+P19785). The assay can be described thus: (§4) Estrogenic activity in uterotrophic assay in immature mice at 125 ug subcutaneous dose. In kind it is functional. The method in brief:
(§5)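 Immature female NMRI mice, 20 days old, in groups of 6-10, were dosed sc once daily for three consecutive days. Compounds were given in PEG/0.9% saline 1:1; vehicle controls were included. Animals were killed 24 h after the last dose. Uteri were fixed in Bouin solution and the effect was taken as uterine dry weight (mg)/body weight (g) ×100, given as mean ± SD.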

The target in assay [10] is T2, Estrogen receptor (Mus musculus). The assay can be described thus: (§6) Estrogenic activity in uterotrophic assay in immature mice at 2 ug subcutaneous dose. It is filed as functional. The method in brief: as §5
Assay [11] shares this target. The assay can be described thus: (§7) Estrogenic activity in uterotrophic assay in immature mice at 40.0 ug subcutaneous dose. It is filed as functional. The method in brief:
as §5

The target is the same in assay [12]. Described as §6. In kind it is functional. The method in brief: as §5
The source holds these as a separate data set.

Assay [13] shares this target. The description is as §7. It is filed as functional. The method in brief: as §5
This is another data set of the same source.

Assay [14] has the same target. Described as §4. It is filed as functional. The method in brief: as §5
This is another data set of the same source.

For assay [15] the target is unchanged. Kind of assay: Inhibition of 0.4 ug estrone-stimulated uterine growth in mice at 40.0 ug subcutaneous dose. In kind it is functional. The method in brief: (§8)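 Immature 20-day-old female NMRI mice received sc injections on three consecutive days. Each injection held 0.4 µg estrone plus the compound in PEG/saline 1:1. […] Significance was tested by Mann-Whitney U test.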

Assay [16] has the same target. The assay can be described thus: Inhibition of 0.4 ug estrone-stimulated uterine growth in mice at 125 ug subcutaneous dose. It is filed as functional. The method in brief: as §8
For assay [17] the target is unchanged. Kind of assay: Inhibition of 0.4 ug estrone-stimulated uterine growth in mice at 2 ug subcutaneous dose. It is filed as functional. The method in brief:
as §8

The species entered for assay [18] is Bos taurus. The assay can be described thus: Relative binding affinity(RBA) as ratio of progesterone and compound required to displace [3H]-org 2058 binding to Progesterone receptor by 50%. The method in brief:
as §1

Assay [19] concerns MDA-MB-231. The assay can be described thus: Cytostatic effect on hormone-independent MDA-MB 231 human breast cancer cell proliferation at 1x10E-6M. It is filed as functional. The method in brief:
as §2

Assay [20] deals with MDA-MB-231. The assay can be described thus: Effect on [3H]-thymidine incorporation into MDA-MB 231 human breast cancer cells at 1x10E-6M. In kind it is functional. The method in brief: as §3
Assay [21] deals with MDA-MB-231. Kind of assay: Cytostatic effect on hormone-independent MDA-MB 231 human breast cancer cell proliferation at5x10E-6M. In kind it is functional. The method in brief:
as §2

The test system of assay [22] is MDA-MB-231. Kind of assay: Effect on [3H]thymidine incorporation into MDA-MB 231 human breast cancer cells at 5x10E-6M. It is filed as functional. The method in brief: as §3
The target in assay [23] is T2, Estrogen receptor (Mus musculus). Kind of assay: (§9) Estrogenic activity in uterotrophic assay in immature mice at 50.0 ug subcutaneous dose. In kind it is functional. The method in brief:
as §5

For assay [24] the target is unchanged. The assay can be described thus: (§10) Estrogenic activity in uterotrophic assay in immature mice at 10.0 ug subcutaneous dose. It is filed as functional. The method in brief: as §5
Assay [25] has the same target. Kind of assay: (§11) Estrogenic activity in uterotrophic assay in immature mice at 250 ug subcutaneous dose. In kind it is functional. The method in brief: as §5
For assay [26] the target is unchanged. Described as §9. In kind it is functional. The method in brief:
as §5
This is another data set of the same source.

The target is the same in assay [27]. The assay is described as §11. It is filed as functional. The method in brief:
as §5
This is another data set of the same source.

For assay [28] the target is unchanged. The assay is described as §10. In kind it is functional. The method in brief:
as §5
The source holds these as a separate data set.

The target of assay [29] is T3, Androgen receptor (Mus musculus) (UniProt P19091).
T3 sequence (whole entry): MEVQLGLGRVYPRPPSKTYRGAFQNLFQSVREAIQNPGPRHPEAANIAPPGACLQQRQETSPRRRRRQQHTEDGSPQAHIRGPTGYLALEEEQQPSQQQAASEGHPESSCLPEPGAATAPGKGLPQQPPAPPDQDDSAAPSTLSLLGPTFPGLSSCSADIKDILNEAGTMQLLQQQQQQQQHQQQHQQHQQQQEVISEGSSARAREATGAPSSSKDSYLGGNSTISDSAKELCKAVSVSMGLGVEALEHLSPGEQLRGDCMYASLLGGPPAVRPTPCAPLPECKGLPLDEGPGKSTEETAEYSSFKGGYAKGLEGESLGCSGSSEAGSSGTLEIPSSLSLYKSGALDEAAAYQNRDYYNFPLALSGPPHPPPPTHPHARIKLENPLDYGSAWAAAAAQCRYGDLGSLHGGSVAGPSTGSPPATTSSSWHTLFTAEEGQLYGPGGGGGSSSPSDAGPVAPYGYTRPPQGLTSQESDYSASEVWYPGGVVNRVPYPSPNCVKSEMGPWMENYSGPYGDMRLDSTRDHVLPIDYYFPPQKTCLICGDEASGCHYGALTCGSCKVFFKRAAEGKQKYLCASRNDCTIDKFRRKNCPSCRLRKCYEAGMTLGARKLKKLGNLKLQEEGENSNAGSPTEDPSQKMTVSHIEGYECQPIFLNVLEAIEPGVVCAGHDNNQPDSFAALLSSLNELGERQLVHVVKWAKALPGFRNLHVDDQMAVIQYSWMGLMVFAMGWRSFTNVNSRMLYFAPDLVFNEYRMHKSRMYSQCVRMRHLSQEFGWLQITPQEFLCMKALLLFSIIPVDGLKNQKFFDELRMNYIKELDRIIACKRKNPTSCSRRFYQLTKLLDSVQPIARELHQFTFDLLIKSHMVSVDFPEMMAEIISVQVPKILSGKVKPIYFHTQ
Kind of assay: Relative effect on seminal vesicle weight in adult and castrated mice at 1000 ug dose. It is filed as functional, tissue-based. The method in brief:
(§12)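 Adult male mice, 23–25 g, six per group, were used intact or castrated via the scrotal route under ether 5 days before the test. Castrates received 0.3 mg testosterone propionate daily. Compounds were injected daily in olive oil for nine days. Seminal vesicles were taken 24 h later, fixed in Bouin solution, dried overnight at 100 °C and weighed. Result is organ mg/body g ×100; % inhibition = [1 − treated/control] × 100.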

Assay [30] addresses T3, Androgen receptor (Mus musculus). The assay can be described thus: Relative effect on seminal vesicle weight in adult and castrated mice at 100 ug dose. It is filed as functional, tissue-based. The method in brief: as §12
The target is the same in assay [31]. The assay can be described thus: Relative effect on seminal vesicle weight in adult and castrated mice at 10 ug dose. In kind it is functional, tissue-based. The method in brief: as §12
The target is the same in assay [32]. Kind of assay: Inhibition of seminal vesicle weight in intact mice at 100 ug.
For assay [33] the target is unchanged. The assay can be described thus: Inhibition of seminal vesicle weight in intact mice at 10.0 ug.
Assay [34] shares this target. Described as above. This is another data set of the same source.

T2 sequence (O08537 whole entry, looked up): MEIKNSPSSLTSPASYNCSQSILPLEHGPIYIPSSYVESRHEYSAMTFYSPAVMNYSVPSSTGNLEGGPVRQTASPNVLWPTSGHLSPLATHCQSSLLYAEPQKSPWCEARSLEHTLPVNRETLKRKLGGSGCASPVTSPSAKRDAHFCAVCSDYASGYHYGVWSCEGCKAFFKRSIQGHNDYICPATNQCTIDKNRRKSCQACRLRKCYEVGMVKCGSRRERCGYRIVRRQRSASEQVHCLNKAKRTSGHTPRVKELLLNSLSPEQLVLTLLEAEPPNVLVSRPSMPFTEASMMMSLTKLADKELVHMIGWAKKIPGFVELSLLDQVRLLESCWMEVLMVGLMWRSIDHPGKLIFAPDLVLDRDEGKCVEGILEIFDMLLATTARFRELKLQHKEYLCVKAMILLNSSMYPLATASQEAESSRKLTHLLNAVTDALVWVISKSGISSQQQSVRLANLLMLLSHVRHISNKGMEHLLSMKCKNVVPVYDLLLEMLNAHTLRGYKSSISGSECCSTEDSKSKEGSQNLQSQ
T2 sequence (P19785 whole entry, looked up): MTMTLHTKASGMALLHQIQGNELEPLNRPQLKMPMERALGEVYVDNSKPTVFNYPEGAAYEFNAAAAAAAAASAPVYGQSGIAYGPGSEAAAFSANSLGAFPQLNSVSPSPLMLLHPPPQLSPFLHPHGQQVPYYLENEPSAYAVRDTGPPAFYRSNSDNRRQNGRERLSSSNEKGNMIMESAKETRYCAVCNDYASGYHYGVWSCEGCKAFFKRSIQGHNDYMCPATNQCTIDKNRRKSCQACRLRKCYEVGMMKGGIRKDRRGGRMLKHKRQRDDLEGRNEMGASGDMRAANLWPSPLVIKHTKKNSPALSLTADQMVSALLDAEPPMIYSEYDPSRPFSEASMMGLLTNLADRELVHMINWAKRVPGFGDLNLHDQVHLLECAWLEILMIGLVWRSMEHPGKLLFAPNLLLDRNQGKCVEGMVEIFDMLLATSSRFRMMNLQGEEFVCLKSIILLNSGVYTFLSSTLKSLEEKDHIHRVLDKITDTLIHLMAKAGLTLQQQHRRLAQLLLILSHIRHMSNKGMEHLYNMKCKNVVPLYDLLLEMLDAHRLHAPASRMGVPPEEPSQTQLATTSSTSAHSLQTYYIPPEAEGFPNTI

For `CCC1Cc2cc(OC(C)=O)ccc2-c2c(C=O)c3cc(OC(C)=O)ccc3n21` (stereo unspecified), the RBA is 0.03 in [1], 4.6 in [2] and less than 0.01 in assay [18]. Moreover, the T/C amounted to 14% in assay [3]; 7% in assay [4]; 13% in assay [5]; 3% in assay [6]; 55% in assay [7]; 41% in [8]. The T/C in assay [19] was found to be 75%. Further, the Effect came to 54.7 in assay [9]; 14.5 in [10]; 38.2 in [11]; 48.2 in [12]; 54.7 in assay [13]; 56 in assay [14]. The inhibition in assay [15] was 2.6%; in assay [16] it was 2.7%; in assay [17], 19.6%.
As to `CC(=O)Oc1ccc2c(c1)CC(C)n1c-2cc2cc(OC(C)=O)ccc21` (stereo unspecified), the results for the RBA in [1], in [2] and in assay [18] were 0.2, 12 and 0.01, respectively. Moreover, the T/C in assay [3] is 5%; in [4], 5%; in [20], 65%; in [21], 10%; in assay [22] it was 10%; in [5], 7%. Moreover, the T/C turned out to be 2% in assay [6], 36% in assay [8] and 78% in [19]. The Effect was found to be 21.2 in [10]; 53.3 in assay [23]; 56 in assay [24]; 52.6 in assay [12]; 61.1 in assay [25]; 61.2 in [26]. Moreover, the values for the Effect in assay [27] and in [28] were 72.2 and 26.3, respectively. Moreover, the inhibition in assay [17] was -8%; in [32] it was 27%; in assay [33] it was 1%; in [34], 1%. Also, the Relative seminal vesicle weight in [29] came to 45.2; in [30], 145; in assay [31] it was 195.
